# Most compounds without a hit are left out; they make up all but 2.3% or so of the library.
# TRPC4 potent – positive allosteric modulators of TRPC4, primary screen, cell-based, mouse TRPC4beta, HEK293 mu-opioid, Fluo-4 calcium | B-score at 10 µM | Short transient receptor potential channel 4 (Mus musculus), Q9QUQ5 | AID 2227, 2009 | DAMGO EC20, Fluo-4 Ca2+ flux; hits give high values | hit rate 0.42% among 310,000;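 active = B-score of calcium response area above 5 SD of library B-scores, with initial fluorescence ratio within 5 SD of library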;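 note: B-score of integrated fluorescence ratio over time as area under calcium response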
# Target sequence (Q9QUQ5 whole entry, looked up): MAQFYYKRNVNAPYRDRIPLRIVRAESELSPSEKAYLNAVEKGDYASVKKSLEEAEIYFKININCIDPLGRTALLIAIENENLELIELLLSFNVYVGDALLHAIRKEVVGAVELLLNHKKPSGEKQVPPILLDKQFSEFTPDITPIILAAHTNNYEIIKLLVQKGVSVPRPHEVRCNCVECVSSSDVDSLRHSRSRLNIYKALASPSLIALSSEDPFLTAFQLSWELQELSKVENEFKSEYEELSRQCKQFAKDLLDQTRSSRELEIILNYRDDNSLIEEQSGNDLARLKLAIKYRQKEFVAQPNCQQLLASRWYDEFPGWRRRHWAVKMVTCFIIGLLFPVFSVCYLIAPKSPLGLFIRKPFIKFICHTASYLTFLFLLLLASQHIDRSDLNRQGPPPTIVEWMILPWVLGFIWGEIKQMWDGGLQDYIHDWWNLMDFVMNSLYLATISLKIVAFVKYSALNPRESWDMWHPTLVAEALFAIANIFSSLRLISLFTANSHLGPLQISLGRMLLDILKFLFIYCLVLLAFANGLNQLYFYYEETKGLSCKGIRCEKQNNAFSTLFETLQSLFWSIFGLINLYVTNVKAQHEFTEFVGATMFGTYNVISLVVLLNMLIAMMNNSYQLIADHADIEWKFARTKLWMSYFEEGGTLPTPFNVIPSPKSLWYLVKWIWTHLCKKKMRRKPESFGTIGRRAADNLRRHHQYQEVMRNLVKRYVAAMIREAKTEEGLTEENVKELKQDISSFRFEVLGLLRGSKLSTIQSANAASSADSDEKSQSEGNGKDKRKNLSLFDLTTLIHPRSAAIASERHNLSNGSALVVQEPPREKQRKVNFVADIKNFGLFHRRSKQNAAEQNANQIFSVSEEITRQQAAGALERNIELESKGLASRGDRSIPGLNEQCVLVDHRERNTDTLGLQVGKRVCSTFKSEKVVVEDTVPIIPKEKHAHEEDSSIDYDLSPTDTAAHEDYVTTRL
# TRPC4 agonist – activators of mouse TRPC4 channel, primary screen, Fluo4 calcium, HEK293 TRPC4beta/mu-opioid cells; Short transient receptor potential channel 4 (Mus musculus), Q9QUQ5; Fluo4 calcium fluorescence; hits give high values; B-score at 10 µM; hit rate 0.49% among 310,000; AID 2237, 2010;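 active = B-score above 5 SD of library B-scores, and initial fluorescence ratio not above library mean plus 5 SD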;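 note: positive B-score marks a calcium rise read as TRPC4 activation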
#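 System – HEK293 cells stably co-expressing mouse TRPC4beta and mu-opioid receptor · Signal – Fluo4 calcium-sensitive dye fluorescence, kinetic, 1 Hz baseline · Benchmarks – buffer (low) and maximal DAMGO (high) · Read-out – B score of integrated fluorescence ratio per well · Incubation – dye loading 45 min room temperature, 110 s kinetic read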
# TRPC4 block – inhibitors of mouse TRPC4 channel, primary screen, Fluo4 calcium, HEK293 TRPC4beta/mu-opioid cells; DAMGO-evoked Fluo4 calcium flux; hits give low values; B-score at 10 µM; hit rate 0.39% among 300,000; AID 2247, 2010;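 active = B-score over 3 SD under the library average, no early fluorescence shift, positive overall ratio signal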
#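 test system = HEK293 cells with stable TRPC4beta plus mu-opioid receptor expression | detection = Fluo4 Ca2+ flux fluorescence | read-out = integrated fluorescence ratio relative to baseline, converted to per-well B score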
# TRPC6 inhibitor – mouse TRPC6 channel inhibitors, primary screen, cell-based, HEK293, membrane potential dye. AID 2553, 2010. Short transient receptor potential channel 6 (Mus musculus), Q61143. hit rate 1.1% among 310,000. ACh-evoked depolarization; hits give low values. B-score at 10 µM;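 active = B-score under library mean minus 3 SD, initial fluorescence not abnormally high, positive integrated signal ratio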;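 note: B-score derived from integrated fluorescence ratio over the kinetic read; more negative B-score means stronger inhibition of depolarization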
# TRPC6 activator – mouse TRPC6 channel activators, primary screen, cell-based, HEK293, membrane potential dye; Short transient receptor potential channel 6 (Mus musculus), Q61143; HEK293-TRPC6 membrane potential dye fluorescence; hits give high values; B-score at 10 µM; hit rate 0.13% among 310,000;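 active = B-score of the integrated fluorescence ratio above library mean plus 3 SD, and starting fluorescence ratio within library mean plus 5 SD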;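 note: higher score means more depolarization so channel activation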
# TRPC4 spec 2 – second selectivity test of TRPC6 inhibitors: effect on mouse TRPC4. inhibition, % at 10 µM. HEK293 TRPC4/MOR, membrane potential dye fluorescence; channel activated by saturating DAMGO dose. shares compounds with TRPC6 inhibitor. AID 2776. hit rate 42% among 920;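 active = compounds whose fluorescence signal differed from control wells by over 3 SD, either direction, in both duplicate plates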
# TRPC4 spec – mouse TRPC4 modulation by TRPC6 hits, confirmation, selectivity assay for TRPC6 inhibitor project, cell-based, HEK293 TRPC4/mu-opioid, membrane potential dye. shares compounds with TRPC6 inhibitor. membrane potential fluorescence. activity change, negative = inhibition, % at 10 µM. hit rate 61% among 920. AID 2777, 2010;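 active = rise or fall in signal beyond 3 SD of buffer-only wells in both replicate plates, either sign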;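 note: integrated kinetic ratio of fluorescence range over baseline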
# HEK293 MPD ctr 2-1 – nonspecific membrane potential effects, parental HEK293, confirmation, counter-screen for TRPC6 inhibitor project, cell-based, second counter screen; shares compounds with TRPC6 inhibitor; signal change vs control, % at 10 µM; parental HEK293 membrane potential dye fluorescence; maximal acetylcholine challenge after compound addition; hit rate 31% among 920;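 active = membrane potential signal moving either way by over 3 SD of the maximum-effect control, in both duplicate plates, meaning non-specific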
# HEK293 MPD ctr-1 – membrane potential modulation in parental HEK293, confirmation, counter-screen for TRPC6 inhibitor project, cell-based | parental HEK293 membrane potential dye fluorescence | membrane potential signal change, % at 10 µM | AID 2780, 2010 | shares compounds with TRPC6 inhibitor | hit rate 60% among 920;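 active = membrane potential signal shifting up or down by more than 3 SD of buffer-only wells, on both duplicate plates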
# HEK293 MPD ctr-2 – parental HEK293 membrane potential modulation, confirmation, counter-screen for TRPC6 modulator project, cell-based; shares compounds with TRPC6 inhibitor; membrane potential dye fluorescence; membrane potential signal change, % at 10 µM; hit rate 51% among 2,400; AID 488924, 2010;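 active = membrane potential signal moves up or down beyond 5 SD from buffer-only wells, on both duplicate plates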
# HEK293 MPD ctr 2-2 – parental HEK293 nonspecific activity of TRPC6 modulators, second screen; membrane potential dye fluorescence; after compound, maximal acetylcholine stimulation; AID 488926; shares compounds with TRPC6 inhibitor; hit rate 14% among 2,400; inhibition, % at 10 µM;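 active = membrane potential signal drops by more than 5 SD from the mean control signal, in both duplicate plates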;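 note: plate controls were acetylcholine ECmax control wells for no effect and buffer only wells for full effect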
# TRPC4 ctr mod – TRPC4 modulation by TRPC6 hit compounds, confirmation, selectivity assay for TRPC6 modulator project, cell-based, HEK293 TRPC4/mu-opioid, membrane potential dye, mouse; percent change from control (negative = decrease, positive = increase), % at 10 µM; shares compounds with TRPC6 inhibitor; hit rate 69% among 2,400; membrane potential fluorescence; AID 488927, 2010;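 active = membrane potential signal moved up or down beyond 5 SD of buffer control wells, in both duplicate plates, actives on both sides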;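 note: plate controls were assay buffer wells for no effect and DAMGO maximal-effect wells for full effect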
# TRPC4 ctr inh 2 – mouse TRPC4 off-target activity of TRPC6 modulators, second screen; inhibition, % at 10 µM; HEK293 TRPC4/mu-opioid, membrane potential dye fluorescence; stimulated with maximal-effect DAMGO; hit rate 55% among 2,400; shares compounds with TRPC6 inhibitor; AID 488928;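 active = drop in membrane potential signal beyond 5 SD of the control wells in both duplicate plates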;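 note: TRPC4 counter screen for TRPC6 hits run under conditions tuned for TRPC6 not TRPC4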
# TRPC6 inh conf – mouse TRPC6 channel inhibitors, confirmation, HEK293 cells, membrane potential dye, duplicate. shares compounds with TRPC6 inhibitor. ACh-evoked depolarization. inhibition, % at 10 µM. hit rate 43% among 3,300. AID 488960, 2010;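 active = fluorescence ratio falls more than 5 SD below the full-stimulation control mean, in both duplicate runs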;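 note: integrated fluorescence ratio of peak minus minimum over baseline after agonist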
# TRPC6 act confirm – mouse TRPC6 channel activators, confirmation, HEK293 cells, membrane potential dye, duplicate; HEK293-TRPC6 membrane potential dye fluorescence, FDSS; hit rate 11% among 2,800; activation, % at 10 µM; shares compounds with TRPC6 inhibitor; AID 488961, 2010;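 active = ratio signal rise beyond 5 SD above unstimulated control wells' mean, seen in both duplicate runs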;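 note: plate controls were buffer EC0 wells for no effect and acetylcholine ECmax response for full effect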
# * hit, by the source's call; i = inactive; / = no result given; ! = not confirmed by another sample.
SMILES,TRPC4 potent,TRPC4 agonist,TRPC4 block,TRPC6 inhibitor,TRPC6 activator,HEK293 MPD ctr-2,HEK293 MPD ctr 2-2,TRPC4 ctr mod,TRPC4 ctr inh 2,TRPC6 inh conf,TRPC6 act confirm,others
Cc1cccc(CN2CCCC(C(=O)c3ccc4c(c3)OCO4)C2)n1 (stereo unspecified),i,i,i,i,i,/,/,/,/,/,/,
Cc1ccccc1-n1c(C)nc2sccc2c1=O,i,i,i,i,i,/,/,/,/,/,/,
CN1C(=O)N(C)C(=O)C2(Cc3cc(NC(=O)c4ccc(F)cc4)ccc3N3CCCC32)C1=O (stereo unspecified),i,i,i,i,i,/,/,/,/,/,/,
CC(C)(CN)CC(=O)O,i,i,i,i,i,/,/,/,/,/,/,
CCCn1ncc(CN2CCCC(C(=O)c3cccc(OC)c3)C2)c1C (stereo unspecified),i,i,i,-5.9*,i,124%*,i,28%*,i,50%*,/,
C[C@H]1OC[C@@H](C[N+](C)(C)C)O1,i,88*,i,-6.7*,i,/,/,/,/,70%*,/,TRPC4 spec 2=i;TRPC4 spec=34%*;HEK293 MPD ctr 2-1=i;HEK293 MPD ctr-1=4.8%*
CCCCOc1ccc(CCN)cc1Cl,14*,i,i,-6.4*,i,82%*,i,i,52%*,60%*,/,
COc1ccc(-c2cc(-c3ccccc3)[n+](C)c(-c3ccccc3)c2)cc1,i,i,i,-5.6*,i,i,i,i,i,i,i,
C[N+]1(C)[C@@H]2CC[C@H]1CC(OC(=O)[C@@H](CO)c1ccccc1)C2 (stereo partly specified),i,i,i,-7.7*,i,/,/,/,/,96%*,i,TRPC4 spec 2=i;TRPC4 spec=i;HEK293 MPD ctr 2-1=-38%*;HEK293 MPD ctr-1=i
COc1ccc2ccccc2c1CNCCc1ccccc1,i,i,i,-7.8*,i,/,/,/,/,66%*,/,TRPC4 spec 2=i;TRPC4 spec=16%*;HEK293 MPD ctr 2-1=i;HEK293 MPD ctr-1=5.0%*
Cc1ccc(NC(=O)[C@@H](NC(=O)N2C[C@H]3C[C@@H](C2)c2cccc(=O)n2C3)C(C)C)cc1,i,i,i,i,i,/,/,/,/,/,/,
COc1ccc(-c2cc(=Nc3ccccc3)c3cc(C)ccc3o2)cc1,i,i,i,-7.7*,i,/,/,/,/,i,i,TRPC4 spec 2=i;TRPC4 spec=-18%*;HEK293 MPD ctr 2-1=i;HEK293 MPD ctr-1=-198%*
Cc1ccc(C2CC3CCC(C2)N3Cc2ccccc2F)cc1 (stereo unspecified),i,i,i,i,13*,127%*,i,49%*,42%*,i,58%*,
CN1CCN(c2cc([N+](=O)[O-])ccc2Cl)CC1,i,i,i,i,i,/,/,/,/,/,/,
O=[N+]([O-])c1ccc(N2CCNCC2)cc1Sc1ccccn1,i,i,i,i,i,/,/,/,/,/,/,
C[N+]1(C)CCC(OC(=O)C(c2ccccc2)c2ccccc2)CC1,i,i,i,-7.3*,i,/,/,/,/,91%*,i,TRPC4 spec 2=i;TRPC4 spec=i;HEK293 MPD ctr 2-1=-18%*;HEK293 MPD ctr-1=i
COC(=O)C1=C(c2cc3ccccc3s2)C[C@@H]2CC[C@H]1N2C(=O)NC1CCCCC1,i,i,i,i,i,/,/,/,/,/,/,
CCOC(=O)C(NC(=O)CC)(Nc1ccc(C(O)(C(=O)OCC)C(F)(F)F)cc1C)C(F)(F)F (stereo unspecified),i,i,i,i,i,/,/,/,/,/,/,
CCOc1ccc(N=C2SCCCN2C)cc1,i,i,i,i,i,/,/,/,/,/,/,
CC(=O)OCC[N+](C)(C)C,i,125*,i,-7.9*,15*!,133%*!,66%*!,44%*,i,70%*,124%*,TRPC4 spec 2=i;TRPC4 spec=37%*;HEK293 MPD ctr 2-1=i;HEK293 MPD ctr-1=4.2%*
O=[N+]([O-])c1ccc2nc(N3CCNCC3)ccc2c1,i,i,i,-5*,i,-218%*,i,-38%*,42%*,i,i,
COc1ccccc1Sc1ccccc1CC(C)N (stereo unspecified),i,i,i,-5*,i,i,i,i,66%*,44%*,i,
CN1CCC(N(C)c2nc(-c3ccccc3)nc3ccccc23)CC1,15*,i,i,-7.6*,i,-306%*,88%*,-54%*,66%*,74%*,i,
COc1ccccc1-n1c(O)c(/C=N/NC(=S)Nc2ccccc2)c(=O)[nH]c1=S,i,i,i,i,i,/,/,/,/,/,/,
CCCCC/C(=N/O)c1c(C)[nH]c2ccccc12,i,i,i,i,i,/,/,/,/,/,/,

# Compound activity: PubChem BioAssay, Johns Hopkins Ion Channel Center
